Entries after “also recorded” stand apart in the source; their conditions may differ. Like-named read-outs stand apart in the source and are kept apart here. One block for each molecule: values may come before it.
Key:
mScn = molecular target: T1, mScn (Mus musculus, UniProt P11672); experiment: 1H-15N Trosy HSQC NMR screening and titration on mScn; type: binding; details: FDA-approved drugs library and Vanderbilt discovery library; peak shifts of mScn
T1 sequence (P11672 with tags, fused parts or gaps): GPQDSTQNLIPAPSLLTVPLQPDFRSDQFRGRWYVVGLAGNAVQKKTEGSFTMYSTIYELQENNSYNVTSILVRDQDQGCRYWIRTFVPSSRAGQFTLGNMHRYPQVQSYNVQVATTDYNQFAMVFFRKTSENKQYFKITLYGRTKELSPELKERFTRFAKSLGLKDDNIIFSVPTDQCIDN
Procedure, shortened: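 15N-labelled mScn was expressed in E. coli BL21(DE3) as a 6His-GB1 fusion, and the GB1 tag was cleaved with HRV3C. Screening used pools of 12 compounds (1 μl each of 10 mM DMSO stock) with 20 μM mScn in 100 mM sodium phosphate pH 6.0, 5 vol% D2O and 2 vol% DMSO. Hits were re-tested singly, then titrated with 50 μM mScn (5 vol% DMSO) at protein:ligand ratios from 1:0 to 1:10.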

[1] = ref Gleiter and Mörike, 2002; Buter et al., 1999; cited from earlier work
[2] = ref Gleiter and Mörike, 2002; Buter et al., 1999; cited from earlier work; remark: listed apart in the source
hScn = details: read-out: binding affinity; ref Goetz et al., 2002; Hohlbaum et al., 2018; cited from earlier work
[3] = Isothermal titration calorimetry; type: binding
Procedure, shortened: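 Monomeric hScn C87S (and mutants) was expressed in E. coli on M9 medium and purified by Ni-NTA and size exclusion. The protein sat in the cell and the test compound in the syringe, both in matched 100 mM sodium phosphate pH 6.0 with 2% DMSO. Runs were at 25°C and 750 rpm: a 0.4 μL first injection, then at least 19 injections of 2 μL spaced 150 s. A ligand-into-buffer reference titration was run.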

NMR screening / titration result in words (mScn): identified hits
Molecule: CCCCC(=O)N(Cc1ccc(-c2ccccc2-c2nnn[nH]2)cc1)[C@H](C(=O)O)C(C)C [valsartan]

NMR screening / titration result in words (mScn): identified hits
Molecule: CCOc1nc2cccc(C(=O)O)c2n1Cc1ccc(-c2ccccc2-c2nc(=O)o[nH]2)cc1 [azilsartan]

increase of KD (decrease in binding affinity) compared to wild type ([3]; ITC, candesartan): fivefold
B1: Y138A: hScn_C87S point mutant, best performing loss of binding mutant (protein, UniProt P80188 21-198, looked up, variant C87S Y138A)
Neutrophil …: QDSTSDLIPAPPLSKVPLQQNFQDNQFQGKWYVVGLAGNAILREDKDPQKMYATIYELKEDKSYNVTSVLFRKKKCDYWIRTFVPGSQPGEFTLGNIKSYPGLTSYLVRVVSTNYNQHAMVFFKKVSQNREYFKITLAGRTKELTSELKENFIRFSKSLGLPENHIVFPVPIDQCIDG

The next lines start with the molecule.

Molecule: CCOc1nc2cccc(C(=O)O)c2n1Cc1ccc(-c2ccccc2-c2nnn[nH]2)cc1 [candesartan]
NMR screening / titration result in words (mScn): tightest binding; also recorded: medium to low affinity | maximal plasma concentration [1]: around 0.227 μM | plasma protein binding [2]: exceeding 99%

Molecule: O=C(N[C@H]1COC(=O)[C@@H](NC(=O)c2cccc(O)c2O)COC(=O)[C@@H](NC(=O)c2cccc(O)c2O)COC1=O)c1cccc(O)c1O [enterobactin]
Kd (hScn): 0.41 ± 0.11 nM

B2: T54R: hScn_C87S point mutant, best performing gain of binding mutant (protein, UniProt P80188 21-198, looked up, variant C87S T54R)
Neutrophil …: QDSTSDLIPAPPLSKVPLQQNFQDNQFQGKWYVVGLAGNAILREDKDPQKMYARIYELKEDKSYNVTSVLFRKKKCDYWIRTFVPGSQPGEFTLGNIKSYPGLTSYLVRVVSTNYNQHAMVFFKKVSQNREYFKITLYGRTKELTSELKENFIRFSKSLGLPENHIVFPVPIDQCIDG
Kd ([3]; read-out: ITC KD1, first binding event, value in nM): 115 nM | Kd ([3]; read-out: ITC- KD2, second binding event): 3500 nM

From article PMC13201524 (Journal of structural biology, 2025)
